Source: PubChem BioAssay AID588365 (Broad Institute, 2011)
The source made the active and inactive calls.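 The calls were made as follows: active = compounds lowering cell ATP signal whose fitted half-maximal concentration is at most ten times the top tested dose; inconclusive = flat curve losing 30 to 70 percent, or poor fit; inactive = the rest.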

test system: not listed separately; assay: HeLa cell cytotoxicity, dose response, cytotoxicity control, CellTiter-Glo, 24 h, dry powder (AID 588365); details: HeLa viability, CellTiter-Glo ATP luminescence, 24 h; at 35 µM (top of the series)
How it was run: (§1)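 Technique – CellTiter-Glo ATP luminescence · Test system – human HeLa cell line, viability by cellular ATP · Doses – compound dose series · Buffer or medium – phenol-red-free DMEM, 10% FBS · Controls – DMSO as neutral control, mitoxantrone as cytotoxic positive control · Times – 24 h at 37 °C, 10 min reagent step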

Row | Structure (SMILES) | activity change, negative = cytotoxicity
1 | CC1(C)[C@@H](O[C@H]2O[C@H](C(=O)O)[C@@H](O)[C@H](O)[C@H]2O[C@@H]2O[C@H](C(=O)O)[C@@H](O)[C@H](O)[C@H]2O)CC[C@]2(C)[C@H]3C(=O)C=C4[C@@H]5C[C@@](C)(C(=O)O)CC[C@]5(C)CC[C@@]4(C)[C@]3(C)CC[C@@H]12 | -1.78% (inactive)
2 | Nc1c(C(=O)Nc2ccccc2F)sc2nc(Cc3ccccc3)cc(C(F)(F)F)c12 | 0.381% (inactive)
3 | CSc1ccc(/C=N/Nc2cccc(C(=O)O)c2)cc1 | -3.96% (inactive)
4 | O=C(O)C1Nc2c(O)cc(Cl)c([N+](=O)[O-])c2C2C=CCC12 (stereo unspecified) | -4.48% (inactive)
5 | CC1=NN(c2cccc(C(=O)O)c2)C(=O)/C1=C\C=C\c1ccco1 | -14.3% (inactive)
6 | Clc1ccc(-c2nnc3sc(-c4ccc(Br)o4)nn23)cc1 | -0.723% (inactive)
7 | CN(C)S(=O)(=O)c1cc(C(=O)NC2CCSc3ccccc32)ccc1Cl (stereo unspecified) | -9.03% (inactive)
8 | O=C(O)CCCCCn1c(SCC(=O)c2ccc(O)c(O)c2)nc2ccsc2c1=O | -3.5% (inactive)
9 | O=C1/C(=C/c2ccco2)Oc2c1ccc(O)c2CN1CCCCC1 | 4.06% (inactive)
10 | CCC(=O)Oc1ccc2c(c1)O/C(=C\c1ccco1)C2=O | -1.46% (inactive)
11 | COC(=O)c1ccccc1NC(=O)CCS(=O)(=O)c1ccc(Br)cc1 | -2.03% (inactive)
12 | O=C(O)CC(C(=O)O)N1C(=O)/C(=C/C=C/c2ccco2)SC1=S (stereo unspecified) | 4.8% (inactive)
13 | Nc1c(/C=C2\C=CC(=O)C(O)=C2)c(=O)nc2sc(CC(=O)N3CCCCC3)nn12 | -8.24% (inactive)
14 | O=C1CCCC(O)=C1N=Nc1ccc(C(=O)O)cc1 | -7.5% (inactive)

test system: HeLa viability, CellTiter-Glo ATP luminescence, 24 h; assay: as above; details: not given
How it was run: as §1

Row | Structure (SMILES) | AC50
15 | O=c1c(O)cccc2cc(O)c(O)c(O)c12 | 16.1 µM
16 | O=C(O)CCNc1ccc(NCCC(=O)O)c2c1C(=O)c1ccccc1C2=O | 36.1 µM
